# Tb MetRS inh: Trypanosoma brucei MetRS inhibition | 360,000 compounds, 0.4% hits | purified T. brucei MetRS, ATP depletion, Kinase-Glo luminescence | inhibition, % at 11.9 µM;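 active means inhibition above a per-plate cutoff of the control wells' mean inhibition plus 3 SD, cut at about 5.5% in these data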;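 further: 0% = DMSO wells median and 100% = median of wells with control inhibitor compound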
#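 Dosing: 11.9 µM compound single dose, 0.9% DMSO; Assay system: purified T. brucei MetRS enzyme; Measured by: Kinase-Glo luciferase luminescence reporting remaining unconsumed ATP; Schedule: 15 min plus 2 h at 25 °C.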
# IDE cell activ: activators of human insulin-degrading enzyme in cells; AID 493087; P14735; 340,000 compounds, 0.073% hits; activation, % at 5.96 µM; HEK cells, FAbeta-B cleavage, fluorescence polarization; 0% vehicle, 100% cell-free pure enzyme wells;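 active means activation above the mean of all tested compounds plus 3 SD, set per screening campaign, cut at about 17% in these data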
# Target sequence (P14735 whole entry, looked up): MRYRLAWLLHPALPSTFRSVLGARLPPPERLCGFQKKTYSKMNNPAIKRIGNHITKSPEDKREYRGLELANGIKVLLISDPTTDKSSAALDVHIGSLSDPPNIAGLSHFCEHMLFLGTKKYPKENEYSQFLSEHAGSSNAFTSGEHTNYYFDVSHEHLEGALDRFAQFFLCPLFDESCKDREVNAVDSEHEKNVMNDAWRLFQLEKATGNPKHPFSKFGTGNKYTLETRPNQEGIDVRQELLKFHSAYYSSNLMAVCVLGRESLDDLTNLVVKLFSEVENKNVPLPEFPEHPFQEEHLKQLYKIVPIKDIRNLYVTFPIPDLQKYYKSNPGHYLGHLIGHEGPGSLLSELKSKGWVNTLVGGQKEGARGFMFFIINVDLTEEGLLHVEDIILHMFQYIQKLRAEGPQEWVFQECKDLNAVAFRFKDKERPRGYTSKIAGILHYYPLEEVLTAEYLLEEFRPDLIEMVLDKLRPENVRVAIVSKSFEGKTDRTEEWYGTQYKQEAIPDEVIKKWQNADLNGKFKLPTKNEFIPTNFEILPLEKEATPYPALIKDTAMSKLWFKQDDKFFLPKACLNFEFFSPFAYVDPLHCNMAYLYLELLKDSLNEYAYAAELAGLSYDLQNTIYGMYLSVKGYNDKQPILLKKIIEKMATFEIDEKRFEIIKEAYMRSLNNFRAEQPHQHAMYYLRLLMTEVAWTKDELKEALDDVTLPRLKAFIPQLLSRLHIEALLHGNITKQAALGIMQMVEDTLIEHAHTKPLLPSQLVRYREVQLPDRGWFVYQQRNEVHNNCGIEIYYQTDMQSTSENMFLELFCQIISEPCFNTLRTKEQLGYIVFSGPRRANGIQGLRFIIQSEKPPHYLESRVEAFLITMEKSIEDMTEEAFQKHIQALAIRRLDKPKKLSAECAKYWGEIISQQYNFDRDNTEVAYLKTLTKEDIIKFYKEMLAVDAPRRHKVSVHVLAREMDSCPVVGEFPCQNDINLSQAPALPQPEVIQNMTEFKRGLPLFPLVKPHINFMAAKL
# TPT1 inh: C. albicans TPT1 enzyme inhibition. recombinant caTPT1, FP RNA substrate dephosphorylation. inhibition, % at 5 µM. 300,000 compounds, 0.81% hits;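 active means inhibition above the mean of all tested compounds plus 3 SD, set per screening campaign, cut at about 24% in these data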;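 further: plate controls were DMSO alone for no effect and ferristatin control at 100 nM for full effect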
# CSN inh: inhibitors of human CSN-mediated cullin deneddylation; Q92905; 360,000 compounds, 0.38% hits; Purified CSN, SCF-Nedd8-OG deneddylation, fluorescence polarization; inhibition, % at 12.5 µM;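 active means pattern-corrected inhibition above about 35%, with an unprinted fluorescence ratio check between 0.5 and 1.5, limit read from the data, passing the limit was not always enough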;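 further: 0% = enzyme with substrate and 100% = substrate without enzyme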
#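 Schedule: reaction 90 min, room temperature / Assay system: HEK293T-derived human Csn5 enzyme / Input: Csn5 at 0.24 nM final / Measure: inhibition of Csn5 cleavage, % / Control set: substrate-only high control, full reaction low control / Technique: fluorescence polarization of the substrate / Buffer or medium: Tris/NaCl/DTT buffer, pH 7.5 / Reagent: SCFSkp2-Nedd8OG substrate at 10 nM final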
# IDE cell inh: inhibits human insulin-degrading enzyme in HEK cells; FAbetaB cleavage, fluorescence polarization; inhibition, % at 5.59 µM; 320,000 compounds, 0.41% hits; AID 434962;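 active means percent inhibition above the average of all tested compounds plus 3 SD, set per screening campaign, cut at about 16% in these data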;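 further: IDE supplied by intact live HEK cells; FP after avidin binding of uncleaved biotin substrate so inhibition keeps polarization high; 0% = DMSO wells and 100% = 60 µM reference IDE inhibitor Ii1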
# HNF4A DNA FP: change in binding of human HNF4 alpha to DNA; P41235; HNF4a-FITC DNA binding, fluorescence polarization, 1 h; activity change, % at 10 µM; 360,000 compounds, 0.3% hits; AID 1224865; in the data active means activity change above about 30%, passing the limit was not always enough
# TPT1 inh confirm: TPT1 (C. albicans) inhibition, confirmation | inhibition, % at 5 µM | AID 2149 | 2,400 compounds, 74% hits | shares compounds with TPT1 inh | recombinant caTPT1, fluorescence polarization, RNase T1 coupled;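 active means inhibition above the primary screen limit, the mean inhibition of all tested compounds plus 3 SD, cut at about 25% in these data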
# RNase T1 counter: counter-screen for TPT1 inhibitors: inhibitors of Aspergillus oryzae RNase T1; shares compounds with TPT1 inh; RNase T1 cleavage, fluorescence polarization, 1536-well; 2,400 compounds, 83% hits; inhibition, % at 5 µM; AID 2153;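 active means inhibition above the solvent-only control well mean plus 3 SD, limit set per screening run, cut at about 23% in these data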;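 further: plate controls were DMSO wells with enzyme for no effect and wells without RNase T1 for full effect; inhibitors block cleavage so intact labeled substrate keeps polarization high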
# IDE inh confirm: cellular human IDE inhibition, confirmation | shares compounds with IDE cell inh | HEK cells, FAbetaB cleavage, fluorescence polarization | inhibition, % at 5.59 µM | 1,200 compounds, 51% hits;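 active means mean inhibition across triplicate wells above the cutoff set by the earlier primary insulin-degrading enzyme screen, cut at about 16% in these data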;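 further: 0% = DMSO wells and 100% = 60 µM reference IDE inhibitor Ii1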
# HEK293 tox: kills HEK cells in IDE inhibitor counter-screen. inhibition, % at 5.59 µM. shares compounds with IDE cell inh. HEK293 cytotoxicity, ATP luminescence. AID 449730. 1,200 compounds, 28% hits; in the data active means inhibition above about 22%;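 further: 0% = vehicle wells and 100% = reference cytotoxic drug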
# FP fluor counter: fluorescence interference counter-screen for IDE inhibitors; shares compounds with IDE cell inh; FP counterscreen for fluorescent artifacts, IDE probe project; IC50, µM; 30 tested, under 10 active; AID 588718; call rule not given here
# Numbers without * were called inactive; · = no result shown; + = active, no number. The list is not random: actives were taken first. Their share in the collection is about 1.7%.
SMILES,Tb MetRS inh,IDE cell activ,TPT1 inh,CSN inh,IDE cell inh,HNF4A DNA FP,TPT1 inh confirm,RNase T1 counter,IDE inh confirm,HEK293 tox,others
O=C(C1=NN(c2ccccc2)C2C(=O)N(c3ccccc3)C(=O)C12)c1ccccc1 (stereo not given),2,-20,28*,7,19*,-10,32*,45*,23*,12,
COc1cccc(C(NC(C)=O)c2nc(-c3cccc(F)c3)cs2)c1 (stereo not given),0,·,·,-12,·,4,·,·,·,·,
COCCCn1c(Cc2csc(Nc3ccccc3)n2)nnc1SCC(N)=O,0,-2,0,1,1,1,·,·,·,·,
CN1CCc2c(sc(NC(=O)c3ccco3)c2C(N)=O)C1,0,6,10,3,0,0,·,·,·,·,
CCOC(=O)/C(C#N)=C\C=C1C=CN(C)C=C1,-1,-38,158*,123,52*,164,173*,167*,38*,11,
NS(=O)(=O)c1ccc(NC(=O)CNC(=O)c2ccc3c(c2)OCO3)cc1,0,3,·,3,-1,-2,·,·,·,·,
CN(C)c1ccc(/C=C(\C#N)C(=O)c2ccccc2)cc1,0,-98,158*,77,28*,77*,162*,150*,96*,18,
Cc1ccc(S(=O)(=O)NC(=O)C2(C)CCN2C(=O)C2CC2)cc1 (stereo not given),0,·,·,1,·,2,·,·,·,·,
CCN(CC)c1ccc(/C=C(\C#N)C(=O)c2ccc(Br)cc2)cc1,0,-176,137*,-95,68*,-91,104*,103*,51*,21,
COc1cc(/C=C2\SC(=S)N(NS(=O)(=O)c3ccccc3)C2=O)ccc1O,1,-103,31*,31,74*,30,34*,42*,161*,7,
c1ccc(N/N=C(\Cc2nc3ccccc3[nH]2)c2ccccc2)cc1,3,0,1,8,-2,-4,·,·,·,·,
CCOc1ccc(/C=N/NC(=O)CNC(=O)c2ccc(S(=O)(=O)N3CCOCC3)cc2)cc1,0,-2,-2,-1,1,-1,·,·,·,·,
Cc1ccc(C)c(N2C(=N)S/C(=C\c3ccc(-c4ccccc4C(=O)O)o3)C2=O)c1,-1,-13,59*,4,32*,18,41*,53*,17*,4,FP fluor counter=>55
O=C(O)c1ccc(-n2cncn2)c([N+](=O)[O-])c1,1,1,0,7,-1,1,·,·,·,·,
COc1cc(/C=C(\C#N)c2nc3ccccc3o2)ccc1O,0,-224,164*,109,88*,190,170*,156*,84*,18,
C=CCN1C(=O)c2cccc3c(N4CCCCC4)ccc(c23)C1=O,0,-74,64*,-66,22*,-22,41*,57*,85*,24*,
CN(C)c1ccc(/C=C(/C#N)C(=O)NCc2ccccc2)o1,0,-126,177*,71,97*,178,192*,176*,122*,9,
CC1C/C(=C/c2cccn2C)C(=O)/C(=C/c2cccn2C)C1 (stereo not given),0,-74,191*,-67,39*,91,187*,170*,94*,23*,
CNc1ccccc(-c2ccc3ccccc3n2)c1=O,0,-6,-2,-7,5,-7,·,·,·,·,
COc1cc2c(cc1OC)C(c1ccccc1)N(Cc1ccc(S(=O)(=O)NC(=O)c3ccco3)cc1)CC2 (stereo not given),0,·,·,0,·,2,·,·,·,·,
O=C1c2cccc3c(N4CCCCC4)ccc(c23)C(=O)N1c1cccc(O)c1,0,-140,75*,10,124*,46,52*,61*,153*,25*,
CCN(CC)c1ccc(/C=N/NC(=O)c2cccc(S(=O)(=O)N3CCOCC3)c2)c(O)c1,0,-27,41*,-4,22*,7,58*,67*,37*,85*,
Oc1c(Cl)cc(Cl)cc1/C=C/c1ccc2cccc(O)c2n1,1,-54,56*,32,33*,10,51*,59*,54*,15,
CCCN1CCc2c(sc(NC(=O)c3ccc(S(=O)(=O)N(C)c4ccccc4)cc3)c2C(N)=O)C1,0,-8,107*,9,16*,34*,113*,115*,11,26*,
CS(=O)(=O)c1ccc(-c2csc(C(O)(c3ccccc3)C(F)(F)F)n2)cc1 (stereo not given),0,·,·,-4,·,2,·,·,·,·,
SMILES,Tb MetRS inh,IDE cell activ,TPT1 inh,CSN inh,IDE cell inh,HNF4A DNA FP,TPT1 inh confirm,RNase T1 counter,IDE inh confirm,HEK293 tox,others
Cc1c(C(=O)C(=O)N2CCN(Cc3ccc4c(c3)OCO4)CC2)c2ccccc2n1C,0,-2,-1,-5,11,-3,·,·,·,·,
O=C1NC(=O)C2(CCCC2c2ccccc2)N1 (stereo not given),0,-1,·,-1,·,3,·,·,·,·,
CN(C)c1ccc(N=C/C=C2\N(C)c3ccccc3C2(C)C)cc1,-1,-13,9,12,-2,23,·,·,·,·,
COCCN1C(=O)/C(=C/c2ccc(N3CCCC3)cc2)SC1=S,0,-37,133*,104,26*,128,138*,131*,77*,13,
CCN1C(=O)/C(=C/C=C2/SCCN2C)SC1=S,-2,-44,+,103,27*,197,168*,157*,69*,21,
COC(=O)C1=C(O)/C(=C\c2ccc(CNS(=O)(=O)c3ccc(Cl)cc3)o2)N=C1C,-1,0,3,12,1,9,·,·,·,·,
CCCCN1C(=O)/C(=C/C=C2/CC(C)(C)CN2C)SC1=S,1,-130,169*,-95,107*,-78,174*,160*,149*,28*,
Nc1c(C(=O)Nc2nc3ccccc3s2)sc2nc(-c3cccs3)ccc12,0,-22,30*,21,29*,31,27*,38*,37*,81*,
[2H]C([2H])(CCOS(N)(=O)=O)c1ccccc1,0,4,1,-7,4,-3,·,·,·,·,
COC(=O)c1ccc(CSc2ccccc2NC(=S)Nc2cccc(SC)c2)o1,0,·,·,-1,·,-1,·,·,·,·,
